# Test results reported in article PMC11184607 (ACS Pharmacology & Translational Science, 2024).
# Bridge positions count the residues as written; N and C are the ends. Square brackets hold non-standard residues; d marks the D form. Peptide text beside a SMILES is read from it. * marks the point of attachment. NMe2Val = CC(C)[C@@H](C(=O)*)N(C)C; NMeI = CC[C@H](C)[C@H](NC)C(=O)O; NMeT = CN[C@H](C(=O)O)[C@@H](C)O; NMeL = CN[C@@H](CC(C)C)C(=O)O; dHiv = CC(C)[C@@H](O)C(=O)O; NMeS = CN[C@@H](CO)C(=O)O; dNMeA = CN[C@H](C)C(=O)O
# Assays:
# Gluc-U87 cells = assay: Viability of adherent GLuc-U87 cells; type: cell-based, human; conditions: 0.3–300 nM
# U87-MG GBM cells = assay: Cell viability; type: cell-based, human; conditions: read-out: EC50, U87-MG cells; 72 h
# Procedure, shortened: (§1)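 Cells are grown at 37 °C in 5% CO2. U87-MG and U251 are in MEM with 10% FBS, SF-268 in DMEM with 10% FBS, and SF-295 in RPMI 1640 with 10% FBS. HUVECs are pooled donors. Exposure is to the test compound (0.1 nM–1 μM) or 0.1% DMSO for 72 h. Viability is read by ATP luminescence as % of vehicle, n = 3 wells. […] comes from a logistic nonlinear fit over three independent comparisons.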
# U251 GBM cells = assay: Cell viability; type: cell-based, human; conditions: read-out: EC50, U251 cells; 72 h
# Procedure, shortened: as §1
# SF-268 GBM cells = assay: Cell viability; type: cell-based, human; conditions: read-out: EC50, SF-268 cells; 72 h
# Procedure, shortened: as §1
# [1] = system: WT and mutant (R66I) Sec61α HCT116 colon cancer cells; assay: Viability of WT versus Sec61α R66I mutant HCT116 cells; type: cell-based, human; conditions: 72 h and 6 days (3 + 3 day exposure)
# [2] = system: HEK293FRT cells expressing WT or mutant (R66I) Sec61α; assay: Viability of WT versus Sec61α R66I mutant HEK293 cells; type: cell-based, human; conditions: 72 h or 3 + 3 day exposure
# Procedure, shortened: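 HEK293FRT cells carrying Sec61α R66I, with wild-type comparators, are grown in DMEM with 10% FBS, 6 mM L-glutamine and 1 mM pyruvate. They are exposed to increasing test compound concentrations or 0.1% DMSO for 72 h, or 3 + 3 days to avoid nutrient deprivation. ATP viability is read as % of vehicle, n = 3 wells. Logistic nonlinear fit; ≥3 independent experiments.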
# BiP = assay: Immunoblot of BiP expression; type: cell-based, human
# Hsp70 = assay: Immunoblot of Hsp70 in U87-MG cells; type: cell-based, human; conditions: 1 30 nM, 2 1 μM, 24 h
# Procedure, shortened: (§2)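 U87-MG cells in MEM with 10% FBS are exposed 24 h to test compound (30 nM or 1 μM) or 0.1% DMSO. Protein-matched lysates (BCA) are run on SDS-PAGE, transferred to PVDF and detected with HRP secondary. Signals are normalized to α-tubulin and expressed relative to control. Three independent experiments; one-way ANOVA then t-test.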
# Hsp90 = assay: Immunoblot of Hsp90 in U87-MG cells; type: cell-based, human; conditions: 1 30 nM, 2 1 μM, 24 h
# Procedure, shortened: as §2
# GSC line 83 = assay: GSC neurosphere viability, 72 h, line 83; type: cell-based, human; conditions: read-out: EC50, GSC type 83
# [3] = system: patient-derived GSCs (M120, MGG6, M76, GBM8, and 157); type: cell-based, human; conditions: read-out: EC50, viability of 5/6 GSC lines; 72 h
# [4] = system: UPR markers (BiP, CHOP, sXBP1, GADD34, IRE1) mRNA; assay: qPCR of ER stress; type: cell-based, human; conditions: 80 nM plus thapsigargin 300 nM, 24 h
# Procedure, shortened: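 GSC neurospheres (MGG6, 83, M76, GBM8) are treated 24 h with test compound 80 nM, thapsigargin 300 nM, both together, or 0.1% DMSO. BiP, CHOP, sXBP1, GADD34 and IRE1 mRNA are measured by qPCR normalized to GAPDH and expressed as fold-change versus vehicle.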
# GSC 157 neurospheres = assay: Neurosphere morphology of GSC 157 by light microscopy; type: cell-based, human; conditions: 100 nM, 24 h, relative to control-treated cells
# Procedure, shortened: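 Patient-derived GSC 157 cells are dissociated from tumour and expanded as neurospheres in medium with heparin 2 μg/mL, EGF 20 ng/mL and bFGF 10 ng/mL. Neurospheres receive test compound at 100 nM for 24 h. Morphology and neurosphere size are compared with control-treated cells.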
# subcutaneous xenografts = conditions: unmodified natural product; cited from earlier work
smiles,measurement,setting,value
"CC[C@H](C)[C@H]1C(=O)N[C@@H](C)C(=O)N(C)[C@@H](CC(C)C)C(=O)N[C@@H](Cc2ccc(OC)cc2)C(=O)N(C)[C@H](C)C(=O)O[C@H](C)[C@H](N(C)C(=O)[C@H](CC(C)C)N(C)C(=O)[C@H](COC)N(C)C(=O)[C@H](OC(=O)[C@H](C(C)C)N(C)C)C(C)C)C(=O)N(C)[C@@H](COC)C(=O)N1C [compound 1, Coibamide A] (NMe2Val-[dHiv][NMeS](Me)[NMeL][NMeT][NMeS](Me)[NMeI]A[NMeL]Y(Me)[dNMeA]; ester 4-C)",Cell viability at 18 h,Gluc-U87 cells,no change in cell viability
same,EC50,U87-MG GBM cells,18 nM
same,EC50,U251 GBM cells,> 700 nM
same,EC50,SF-268 GBM cells,> 700 nM
same,Effect of Sec61α R66I mutation on cytotoxic response relative to WT HCT116 cells,[1],mild resistance
same,Response of mutant Sec61(R66I) HEK293 cells relative to WT,[2],resistant
same,"BiP expression, GSC line 83","BiP; 1 250 nM and 500 nM, 2 3 µM, 72 h",decrease
same,"BiP protein expression, GSC MGG6 neurospheres and adherent U87-MG cells","BiP; immunoblot, 24 h",downregulation
same,Hsp70 expression,Hsp70,upregulation
same,Hsp90 expression,Hsp90,upregulation
same,EC50,GSC line 83,~100 nM
same,EC50,[3],< 4 nM
same,"Effect on thapsigargin-induced upregulation of all UPR markers, GSC line MGG6",[4],almost completely abrogated
same,Change in neurosphere morphology,GSC 157 neurospheres,reduction in neurosphere size
same,Safety after repeat dosing in mice bearing subcutaneous xenografts,subcutaneous xenografts,adverse safety profile
